Measurements reported in article PMC9199876 (Clinical and Translational Science, 2022).
Values joined by “and” are separate entries in the source; they are usually repeats but may differ in a detail not shown here. Identical values can stand only once. Like-named read-outs stand apart in the source and are kept apart here.

Tests used:
[1] = Phase I two-way crossover study: plasma pharmacokinetics of trazpiroben and M23; format: in vivo, humans (healthy adults); settings: for AUC∞, geometric mean (mean CV%) / C max, geometric mean (geometric CV%) / T max, median (min, max) / t 1/2z, mean (SD): plasma trazpiroben; for AUC∞, geometric mean (mean CV%): n = 12
How it was run: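 Open-label crossover in healthy adults fasted ≥10 h: a single oral 25 mg capsule, alone or right after a 30-min i.v. infusion of 600 mg rifampin, with ≥7-day washout. Parent and metabolite were measured by LC-MS/MS (range 0.1–50.0 ng/ml; BLOQ set to zero). Noncompartmental analysis used actual sampling times.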

OATP1B1/1B3 [2] = test: Clinical DDI: effect of single-dose i.v. rifampin; format: in vivo, humans (healthy adults); settings: plasma trazpiroben; trazpiroben with rifampin relative to trazpiroben alone
How it was run: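 Healthy fasted adults (n = 12) in a two-way crossover: an oral 25 mg capsule of test compound alone, or given immediately after 600 mg rifampin i.v. over 30 min. Washout was ≥7 days. Plasma parent and metabolite were assayed by validated LC-MS/MS and analysed noncompartmentally. The ANOVA on log-transformed AUC∞ and Cmax gave the LSM difference (B – A), which was exponentiated to give GMRs with 90% CIs.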

[3] = Safety and tolerability assessment; format: in vivo, humans (healthy adults); settings: for Number of participants with TEAEs / TEAE: Abdominal pain, upper / TEAE: Cough / TEAE: Dermatitis contact / TEAE: Gastrointestinal disorders / TEAE: Headache / TEAE: Nasal congestion / TEAE: Nervous system disorders / TEAE: Respiratory, thoracic, and mediastinal disorders / TEAE: Sensory disturbance / TEAE: Sinus congestion / TEAE: Skin and subcutaneous tissue disorders / TEAE: Sneezing: n = 12
How it was run: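 Twelve healthy adults received a single oral 25 mg dose with and without i.v. rifampin 600 mg in crossover. TEAEs were monitored throughout. Vital signs and triplicate 12-lead ECGs were taken at screening (day −28 to −2), predose, and 1, 2, 4, 8 and 48 h post dose in each period. Serum chemistry, hematology and urinalysis were also run. Follow-up included a full physical exam, vital signs and ECG.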

[4] = oral administration, rats; cited from earlier work
[5] = oral administration, dogs; cited from earlier work
[6] = tested on: cytosolic NADPH-dependent reductases; settings: in vitro; cited from earlier work
CYP3A4 [7] = settings: in vitro; cited from earlier work
CYP2C8 [8] = settings: in vitro; cited from earlier work
[9] = ref data on file, cited from earlier work
[10] = preclinical; cited from earlier work
CYP1A2 = settings: in vitro, clinically relevant dose (0.06 μM); cited from earlier work
CYP2B6 = settings: in vitro, clinically relevant dose (0.06 μM); cited from earlier work
CYP2C8 [11] = settings: in vitro, clinically relevant dose (0.06 μM); cited from earlier work
CYP2C9 = settings: in vitro, clinically relevant dose (0.06 μM); cited from earlier work
CYP2C19 = settings: in vitro, clinically relevant dose (0.06 μM); cited from earlier work
CYP2D6 = settings: in vitro, clinically relevant dose (0.06 μM); cited from earlier work
CYP3A = settings: in vitro, clinically relevant dose (0.06 μM); cited from earlier work
CYP isoforms = settings: in vitro, clinically relevant dose (0.06 μM); cited from earlier work
CYP3A4 [12] = settings: phase I DDI studies; cited from earlier work
[13] = cited from earlier work
[14] = single and multiple doses, healthy men and women; cited from earlier work
[15] = healthy Japanese individuals; cited from earlier work
p-glycoprotein (P-gp) = settings: in vitro; cited from earlier work
OATP1B1/1B3 [16] = settings: in vitro; cited from earlier work
[17] = tested on: breast cancer resistance protein (BCRP); settings: in vitro; cited from earlier work
MATE1 [18] = settings: in vitro; cited from earlier work
MATE2-K [19] = settings: in vitro; cited from earlier work
OAT1 [20] = settings: in vitro; cited from earlier work
OAT3 [21] = settings: in vitro; cited from earlier work
OCT2 [22] = settings: in vitro; cited from earlier work
BCRP = settings: at a clinically relevant dose; cited from earlier work
bile salt export pump = settings: at a clinically relevant dose; cited from earlier work
MATE1 [23] = settings: at a clinically relevant dose; cited from earlier work
MATE2-K [24] = settings: at a clinically relevant dose; cited from earlier work
OAT1 [25] = settings: at a clinically relevant dose; cited from earlier work
OAT3 [26] = settings: at a clinically relevant dose; cited from earlier work
OCT2 [27] = settings: at a clinically relevant dose; cited from earlier work
OATP1B1/1B3 [28] = settings: at a clinically relevant dose; cited from earlier work
[29] = phase II, 51 patients with idiopathic or diabetic gastroparesis; cited from earlier work
[30] = trazpiroben 25 mg + rifampin 600 mg i.v.
[31] = trazpiroben 25 mg + rifampin 600 mg
[32] = fasted rats, oral radiolabeled trazpiroben, after 24 h

SMILES: O=C(O)c1cccc(CN2CN(C3CCCCC3)C3(CCN(CCCC(=O)c4ccccc4)CC3)C2=O)c1 [trazpiroben, Trazpiroben]
- participants with detectable levels of plasma trazpiroben ([1]; 0.5 h, co-administered with rifampin): all participants
- participants with detectable levels of plasma trazpiroben ([1]; 0.5 h after trazpiroben alone): 92%
- participants with detectable levels of plasma trazpiroben ([1]; 12 h after trazpiroben alone): 92%
- participants with detectable levels of plasma trazpiroben ([1]; 16 h after trazpiroben alone): 42%
- participants with detectable levels of plasma trazpiroben ([1]; 16 h post dose, trazpiroben + rifampin): 83%
- AUC∞, geometric mean (mean CV%) ([1]; single oral trazpiroben 25 mg alone): 32.7 ng*h/ml and 32.68 (23.9) ng*h/ml
- C max, geometric mean (geometric CV%) [1, 30]: 89.62 (68.6) ng/ml
- T max, median (min, max) [1, 30]: 1.002 (0.49, 2.00) h
- t 1/2z, mean (SD) [1, 30]: 2.028 ± 0.3449 h
- C max, geometric mean (geometric CV%) ([1]; trazpiroben 25 mg alone): 14.37 (38.7) ng/ml
- T max, median (min, max) ([1]; trazpiroben 25 mg alone): 1.037 (0.50, 2.00) h
- t 1/2z, mean (SD) ([1]; trazpiroben 25 mg alone): 4.229 ± 3.7897 h
- AUC∞, geometric mean (mean CV%) ([1]; trazpiroben 25 mg oral + rifampin 600 mg i.v.): 168.5 (49.9) ng*h/ml
- CL/F, geometric mean (geometric CV%) [1, 30]: 148.4 (49.9) L/h
- V z/F, geometric mean (geometric CV%) [1, 30]: 428.1 (49.9) L
- CL/F, geometric mean (geometric CV%) ([1]; trazpiroben 25 mg alone): 765.1 (23.9) L/h
- V z/F, geometric mean (geometric CV%) ([1]; trazpiroben 25 mg alone): 3469 (70.7) L
- AUC∞ geometric mean ratio (90% CI) (OATP1B1/1B3 [2]): 5.16 (4.25–6.25) fold
- C max geometric mean ratio (90% CI) (OATP1B1/1B3 [2]): 6.24 (4.62–8.42) fold
- serum chemistry, hematology, urinalysis, vital signs, and ECG results ([3]; all participants, throughout the study): remained within normal limits
- AE relating to QT prolongation ([3]; current study): no clinically relevant AE relating to QT prolongation
- Number of participants with TEAEs ([3]; overall (both treatments)): 6 (50) n (%)
- TEAE: Abdominal pain, upper ([3]; overall (both treatments)): 1 (8) n (%)
- TEAE: Cough ([3]; overall (both treatments)): 1 (8) n (%)
- TEAE: Dermatitis contact ([3]; overall (both treatments)): 1 (8) n (%)
- TEAE: Gastrointestinal disorders ([3]; overall (both treatments)): 1 (8) n (%)
- TEAE: Headache ([3]; overall (both treatments)): 2 (17) n (%)
- TEAE: Nasal congestion ([3]; overall (both treatments)): 1 (8) n (%)
- TEAE: Nervous system disorders ([3]; overall (both treatments)): 3 (25) n (%)
- TEAE: Respiratory, thoracic, and mediastinal disorders ([3]; overall (both treatments)): 2 (17) n (%)
- TEAE: Sensory disturbance ([3]; overall (both treatments)): 1 (8) n (%)
- TEAE: Sinus congestion ([3]; overall (both treatments)): 1 (8) n (%)
- TEAE: Skin and subcutaneous tissue disorders ([3]; overall (both treatments)): 1 (8) n (%)
- TEAE: Sneezing ([3]; overall (both treatments)): 1 (8) n (%)
- tolerability ([3]; single agent or in combination with rifampin, healthy participants): well‐tolerated
- Number of participants with TEAEs [3, 31]: 2 (17) n (%)
- TEAE: Abdominal pain, upper [3, 31]: 0 (0) n (%)
- TEAE: Cough [3, 31]: 1 (8) n (%)
- TEAE: Dermatitis contact [3, 31]: 0 (0) n (%)
- TEAE: Gastrointestinal disorders [3, 31]: 0 (0) n (%)
- TEAE: Headache [3, 31]: 1 (8) n (%)
- TEAE: Nasal congestion [3, 31]: 1 (8) n (%)
- TEAE: Nervous system disorders [3, 31]: 1 (8) n (%)
- TEAE: Respiratory, thoracic, and mediastinal disorders [3, 31]: 1 (8) n (%)
- TEAE: Sensory disturbance [3, 31]: 0 (0) n (%)
- TEAE: Sinus congestion [3, 31]: 0 (0) n (%)
- TEAE: Skin and subcutaneous tissue disorders [3, 31]: 0 (0) n (%)
- TEAE: Sneezing [3, 31]: 0 (0) n (%)
- Number of participants with TEAEs ([3]; trazpiroben 25 mg alone): 6 (50) n (%)
- TEAE: Abdominal pain, upper ([3]; trazpiroben 25 mg alone): 1 (8) n (%)
- TEAE: Cough ([3]; trazpiroben 25 mg alone): 0 (0) n (%)
- TEAE: Dermatitis contact ([3]; trazpiroben 25 mg alone): 1 (8) n (%)
- TEAE: Gastrointestinal disorders ([3]; trazpiroben 25 mg alone): 1 (8) n (%)
- TEAE: Headache ([3]; trazpiroben 25 mg alone): 2 (17) n (%)
- TEAE: Nasal congestion ([3]; trazpiroben 25 mg alone): 0 (0) n (%)
- TEAE: Nervous system disorders ([3]; trazpiroben 25 mg alone): 3 (25) n (%)
- TEAE: Respiratory, thoracic, and mediastinal disorders ([3]; trazpiroben 25 mg alone): 1 (8) n (%)
- TEAE: Sensory disturbance ([3]; trazpiroben 25 mg alone): 1 (8) n (%)
- TEAE: Sinus congestion ([3]; trazpiroben 25 mg alone): 1 (8) n (%)
- TEAE: Skin and subcutaneous tissue disorders ([3]; trazpiroben 25 mg alone): 1 (8) n (%)
- TEAE: Sneezing ([3]; trazpiroben 25 mg alone): 1 (8) n (%)
- participants reporting contact dermatitis ([3]; trazpiroben alone): 8%
- participants reporting headache ([3]; trazpiroben alone): 17%
- participants reporting sensory disturbance ([3]; trazpiroben alone): 8%
- participants reporting sinus congestion ([3]; trazpiroben alone): 8%
- participants reporting upper abdominal pain ([3]; trazpiroben alone): 8%
- severity of TEAEs ([3]; whole study): mild
- number of TEAEs recorded ([3]; whole study, 12 participants): 10
- deaths, serious AEs, discontinuations due to an AE ([3]; whole study, trazpiroben alone and with rifampin): no deaths, serious AEs, or discontinuations due to an AE
- absolute bioavailability [4]: ~ 20%
- absolute bioavailability [5]: ~ 20%
- share of metabolism via non-CYP cytosolic NADPH-dependent reductases (to M23) [6]: 56.7%
- share of metabolism via CYP3A4 (CYP3A4 [7]): 25.8%
- share of metabolism via CYP2C8 (CYP2C8 [8]): 11.8%
- dosed radioactivity excreted in bile ([9]; bile duct cannulated rats): ~ 86%
- dosed radioactivity excreted in feces ([9]; bile duct cannulated rats): 11%
- dosed radioactivity excreted in urine ([9]; bile duct cannulated rats): 5%
- dosed radioactivity excreted in feces [9, 32]: ~ 94%
- dosed radioactivity excreted in urine [9, 32]: 6%
- accumulation after repeated doses [10]: minor accumulation
- increase of plasma concentrations with dose [10]: dose‐proportional manner
- inhibition of CYP1A2 (CYP1A2): does not inhibit
- inhibition of CYP2B6 (CYP2B6): does not inhibit
- inhibition of CYP2C8 (CYP2C8 [11]): does not inhibit
- inhibition of CYP2C9 (CYP2C9): does not inhibit
- inhibition of CYP2C19 (CYP2C19): does not inhibit
- inhibition of CYP2D6 (CYP2D6): does not inhibit
- inhibition of CYP3A (CYP3A): does not inhibit
- induction of CYP isoforms (CYP isoforms): does not induce
- sensitivity to CYP3A4 inhibition (CYP3A4 [12]): relatively insensitive
- accumulation index ([13]; 50 mg twice daily for 5 days): 1.9
- accumulation index ([13]; 100 mg twice daily for 5 days): 1.4
- time to maximum concentration [T max] ([13]; AT-01C study, healthy men and women): ~ 1.1 h
- mean half-life ([13]; AT-01C study): 4 h
- mean apparent oral clearance ([13]; across single-dose groups of 25–300 mg): 600 to 800 L/h
- tolerability [14]: well‐tolerated
- tolerability [15]: well‐tolerated
- substrate of p-glycoprotein (P-gp) (p-glycoprotein (P-gp)): substrate
- substrate of OATP1B1/1B3 (OATP1B1/1B3 [16]): substrate
- substrate of BCRP [17]: not a substrate
- substrate of MATE1 (MATE1 [18]): not a substrate
- substrate of MATE2-K (MATE2-K [19]): not a substrate
- substrate of OAT1 (OAT1 [20]): not a substrate
- substrate of OAT3 (OAT3 [21]): not a substrate
- substrate of OCT2 (OCT2 [22]): not a substrate
- inhibitor of BCRP (BCRP): not an inhibitor
- inhibitor of bile salt export pump (bile salt export pump): not an inhibitor
- inhibitor of MATE1 (MATE1 [23]): not an inhibitor
- inhibitor of MATE2-K (MATE2-K [24]): not an inhibitor
- inhibitor of OAT1 (OAT1 [25]): not an inhibitor
- inhibitor of OAT3 (OAT3 [26]): not an inhibitor
- inhibitor of OCT2 (OCT2 [27]): not an inhibitor
- inhibitor of OATP1B1/1B3 (OATP1B1/1B3 [28]): not an inhibitor
- safety signals [29]: did not identify any safety signals
